Assay outcomes (PubChem)
Shown are actives, neighbours in structure and some others; about 1.4% of the full set was active somewhere.
Tn7 DDE FP: DD(E)-Tn7 binding inhibition, primary FP screen; FP displacement of FITC-Tn7 peptide from fibrin DD(E); 0% = median of compound wells per plate; inhibition, % at 8.3 µM; 370,000 compounds, 0.13% hits; AID 720508;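 active = inhibition above the mean of compounds falling within the control limits plus 3 SD of them, cut at about 14% in these data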
Target sequence (P02675 whole entry, looked up): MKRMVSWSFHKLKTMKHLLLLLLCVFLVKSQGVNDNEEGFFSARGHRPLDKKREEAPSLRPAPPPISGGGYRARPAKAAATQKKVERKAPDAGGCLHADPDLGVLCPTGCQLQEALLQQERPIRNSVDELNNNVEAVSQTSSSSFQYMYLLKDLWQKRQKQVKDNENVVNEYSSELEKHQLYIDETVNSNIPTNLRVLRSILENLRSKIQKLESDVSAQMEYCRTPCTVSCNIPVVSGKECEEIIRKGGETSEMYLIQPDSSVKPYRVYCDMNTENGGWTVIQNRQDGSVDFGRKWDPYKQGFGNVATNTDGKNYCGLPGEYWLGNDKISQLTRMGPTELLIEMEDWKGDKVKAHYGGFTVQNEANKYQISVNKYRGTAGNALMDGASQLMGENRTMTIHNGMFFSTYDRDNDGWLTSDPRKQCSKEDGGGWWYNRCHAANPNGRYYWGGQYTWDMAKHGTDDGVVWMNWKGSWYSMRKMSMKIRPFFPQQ
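assay system = human clot-derived fibrin DD(E) complex | quantity = Fibrin-DD(E) at 2 µM final | timing = 10 min preincubation, 3 h with tracer, room temperature | signal = fluorescence polarization | measure = percent inhibition | benchmarks = high control wells with 10 µM unlabelled Aha-Tn7 peptide (full inhibition) | replicates = singlicate testing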
DNA FID counter: counter-screen for HCV NS3 helicase inhibitors: DNA intercalator displacement. 290,000 compounds, 0.17% hits. inhibition, % at 7.9 µM. DNA fluorescent intercalator displacement, fluorescence. AID 1845; in the data active = inhibition above about 37%;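 note: higher means more ethidium bromide displaced from hairpin DNA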
PLCb3 inh: PLC-beta3 (human) inhibition, primary screen; Purified PLC-beta3, fluorogenic substrate, fluorescence; Q01970; 370,000 compounds, 0.18% hits; inhibition, % at 12.2 µM
PLCg1 inh: PLC-gamma1 (human) inhibition, primary screen; P19174; purified PLC-gamma1, fluorogenic substrate, fluorescence; inhibition, % at 12.2 µM; 370,000 compounds, 0.84% hits; AID 720700; in the data active = inhibition above about 9.5%
Tn6 DDE FP: inhibitors of Tn6 peptide binding to human fibrin DD(E). 370,000 compounds, 0.21% hits. Fibrin DD(E) TRITC-Tn6 fluorescence polarization displacement. inhibition, % at 8.3 µM;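 active = inhibition above a per-campaign cutoff: mean of compounds within control limits plus 3 SD, cut at about 15% in these data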
PLCg1 ctr: PLC-gamma1 inhibition, counter-screen for PLC-beta3 hits; 3,300 compounds, 3.1% hits; inhibition, % at 12.3 µM; purified PLC-gamma1, fluorogenic substrate, fluorescence; shares compounds with PLCg1 inh; in the data active = inhibition above about 9.5%
PLCbeta3 conf: human PLC-beta3 inhibition, confirmation; shares compounds with PLCg1 inh; purified PLC-beta3, fluorogenic substrate fluorescence; inhibition, % at 12.3 µM; 3,300 compounds, 1% hits
A number is an active result; - = inactive; . = no result shown. Cut-off read from the data, not from the text of the source, unless noted: active = inhibition above about 11%; inactive = the rest.

SMILES	Tn7 DDE FP	DNA FID counter	PLCb3 inh	PLCg1 inh	Tn6 DDE FP	PLCg1 ctr	PLCbeta3 conf
Nc1nc2c(c(=O)[nH]1)C(c1ccccc1)C1=C(N2)c2ccccc2C1=O (configuration not stated)	-	-	-	-	-	.	.
COc1ccccc1NC(=O)c1c([N+](=O)[O-])c(C(C)(C)C)nn1C	-	-	-	12	-	-	-
CC(C)(C)c1cc(CN2CCC(O)CC2)cc(C(C)(C)C)c1O	-	-	-	11	-	-	-
O=C(CN1CCOC1=O)N1CCCC(N2CCN(c3cccc(C(F)(F)F)c3)CC2)C1 (configuration not stated)	-	-	-	-	-	.	.
Cc1ccc(N(CC(=O)NCC(O)c2ccccc2)S(=O)(=O)c2ccc(C)cc2)cc1 (configuration not stated)	-	-	-	-	-	.	.
CCOC(=O)C(C)(C)n1nnc(-c2ccc([N+](=O)[O-])cc2)n1	-	-	-	-	-	.	.
CN(C)c1ccc(CNC(=O)C2(C)Cc3c(-c4cccc(C(N)=O)c4)ccnc3O2)cc1 (configuration not stated)	-	.	-	10.0	-	-	-
CNC(=O)c1ccc(OCc2ccccc2)c(OC)c1	-	-	-	-	-	.	.
CCn1c(CCNC(=O)c2ccco2)nc2ccccc21	-	-	-	-	-	.	.
O=C(NNC(=O)c1csc(-c2ccccc2)n1)c1ccccc1	-	.	11.0	-	-	-	-
O=c1[nH]ncc(N/N=C\c2cccnc2)c1Cl	-	-	-	-	-	.	.
C=CCN(CC=C)CC(O)Cn1c2ccccc2c2ccccc21 (configuration not stated)	-	-	-	-	-	.	.
O=C(NCCNC(=O)c1cc(OCC(F)(F)F)ccc1OCC(F)(F)F)Nc1ccc(OC(F)(F)F)cc1	-	-	-	12	-	-	-
O=C(Nc1ccccc1C(=O)Nc1ccc(Br)cn1)c1cccc([N+](=O)[O-])c1	-	-	-	10	-	-	-
CC1=C(c2ccccc2)CCC1=O	-	.	-	-	-	.	.
O=C1C=C(NCCc2cc(Br)c(O)c(Br)c2)C(=O)c2ncccc21	-	.	-	11.7	-	-	-
O=C(NC(=S)N1CCc2ccccc21)c1ccccc1Br	-	-	-	11.1	-	-	-
O=C(COC(=O)c1c(F)cccc1Cl)NC1CCCC1	-	-	-	-	-	.	.
Fc1ccc(CNCc2ccco2)cc1	-	-	-	12.2	-	-	-
COC(=O)/C=C(\C)NC(=O)c1ccccc1Cl	-	-	10.9	-	-	-	-
Cc1cccc(C2(c3cccc(C)c3)OC(=O)c3ccccc32)c1	-	-	-	14	-	-	-
COc1cccc(NC(=O)C(OC(=O)c2cnc(C)cn2)c2ccccc2)c1 (configuration not stated)	-	.	-	-	-	.	.
O=C(OCc1ccccc1C(F)(F)F)c1cc([N+](=O)[O-])ccc1N1CCOCC1	-	-	-	10.2	-	-	-
NC(=O)C1=CN([C@@H]2O[C@H](COP(=O)(O)OP(=O)(O)OC[C@H]3O[C@@H](n4cnc5c(N)ncnc54)[C@H](O)[C@@H]3O)[C@@H](O)[C@H]2O)C=CC1	-	.	-	29	-	32	-
O=C(COC(=O)C1=COCCO1)Nc1cccc(Oc2ccccc2)c1	-	-	-	-	-	.	.
SMILES	Tn7 DDE FP	DNA FID counter	PLCb3 inh	PLCg1 inh	Tn6 DDE FP	PLCg1 ctr	PLCbeta3 conf
O=C(Nc1ccccc1C(F)(F)F)c1ccc(F)c(S(=O)(=O)N2CCOCC2)c1	-	-	-	13.1	-	-	-
CNCCC=C1c2ccccc2CCc2ccccc21	-	-	-	11.7	-	-	-
CCOC(=O)C(=O)Nc1cc(C)on1	-	-	-	-	-	.	.
Cc1cccc(Nc2nc(N)c([N+](=O)[O-])c(NCc3ccco3)n2)c1	-	-	-	14	-	-	-
CCN1CCCC1CNC(=O)C(=O)NC(C)c1ccccc1 (configuration not stated)	-	-	-	-	-	.	.
CC(=O)Nc1ccc(SCC(=O)N(C)CC(=O)Nc2ccccc2Cl)cc1	-	.	-	-	-	.	.
COc1ccc(Nc2ncnc3c2oc2ccccc23)cc1	-	-	-	-	-	.	.
Cc1nc(NCCOc2ccccc2)sc1C(=O)Nc1ccccc1	-	-	-	12	-	-	-
CC(C)c1onc(C(=O)N2CCOCC2)c1[N+](=O)[O-]	-	-	12.9	-	-	-	-
CC(C)C[C@H](NC(=O)c1[nH]cnc1C(=O)N[C@@H](C)C(=O)OC(C)(C)C)C(=O)OCc1ccccc1	-	.	-	-	-	.	.
CC(C)Cn1c(N)c(C(=O)CSc2nc3ccccc3n2C)c(=O)n(C)c1=O	-	-	-	-	-	.	.
O=C(NCc1ccco1)c1ccc(Br)c(S(=O)(=O)N2CCCCC2)c1	-	-	-	11.0	-	-	-
O=[N+]([O-])c1ccc(N/N=C/c2cccc(O)c2O)c(S(=O)(=O)N2CCOCC2)c1	-	-	-	14.6	-	-	-
COc1ccc(NC(=S)N(CCN2CCOCC2)C2CCN(C(C)=O)CC2)cc1Cl	-	-	-	-	-	.	.
CC(=O)Nc1cccc(-c2nnc3n2CC(C)S3)c1 (configuration not stated)	-	-	-	15	-	-	-
COc1ccc2c(c1)CCCC21NC(=O)N(CC(=O)N2CC(C)OC(C)C2)C1=O (configuration not stated)	-	.	-	12.5	-	-	-
CN(CC(=O)Nc1cccc(F)c1)C(=O)CCCc1cccs1	-	-	-	13.0	-	-	-
COCCNC(=O)/C(C#N)=C/c1c(N2CCN(C)CC2)nc2c(C)cccn2c1=O	-	-	-	-	-	.	.
Cc1c(C(=O)N2CCCCC2)nnn1-c1nonc1N	-	-	-	18.6	-	-	-
Cc1cc(C)nc(SCc2nnc(SCC(=O)Nc3ccc(C)c(C)c3)n2Cc2ccco2)n1	-	-	-	-	-	.	.
CCN(CC(=O)NCc1ccc(Cl)cc1)C(=O)CCc1ccccc1O	-	-	-	-	-	.	.
CCc1cc2c(=O)c(-c3cnn(-c4ccccc4)c3)c(C)oc2cc1OCC(=O)Nc1ccc(F)c(F)c1	-	-	-	-	-	.	.
Cc1ccc2c(cnn2C(=O)CCC(=O)N2CCCCC2)c1	-	-	-	-	-	.	.
COc1ccc(OCC(=O)Nc2c3c(nn2C(C)(C)C)CS(=O)(=O)C3)cc1	-	-	-	-	-	.	.
Cn1c2ccccc2c2cnn(CC(=O)NCCCN3CCN(c4ccccc4F)CC3)c(=O)c21	-	-	-	-	-	.	.
